Experimental data: ChEMBL document CHEMBL1152161, “A facile synthesis, antibacterial, and antitubercular studies of some piperidin-4-one and tetrahydropyridine derivatives” (2008)
Converted amounts (≈) assume the structure as drawn. The source made the active and inactive calls. The rule behind the calls is not given here.

What follows are molecules tested on Staphylococcus aureus (assay: Antibacterial activity against Staphylococcus aureus by broth micro dilution method). Conditions: not given.
Type: functional
Procedure, shortened: (§1)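 MIC90 was found by broth microdilution following NCCLS methods. Compounds were tested up to a top concentration of […]. Linezolid and trovafloxacin served as positive controls and DMSO as the negative control.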
With `N[C@@H]1[C@H]2CN(c3nc4c(cc3F)c(=O)c(C(=O)O)cn4-c3ccc(F)cc3F)C[C@@H]12` [TROVAFLOXACIN] the MIC90 was under 0.0625 µg/mL. Work on `Cc1ccc(C2C(C)C(=O)C(C)C(c3ccc(C)cc3)N2C(=O)Cn2cnc3ccccc32)cc1` (stereo unspecified) yielded an MIC90 of 64 µg/mL (≈ 137 µM). `CC(=O)NC[C@H]1CN(c2ccc(N3CCOCC3)c(F)c2)C(=O)O1` [LINEZOLID] showed an MIC90 of 1 µg/mL (≈ 2.96 µM).

The molecules below were run on Staphylococcus aureus (assay: Antibacterial activity against methicillin-resistant Staphylococcus aureus by broth micro dilution method). Conditions: not given.
Type: functional
Procedure, shortened: (§2)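 MIC90 was determined by broth microdilution following NCCLS methods. Linezolid and trovafloxacin were run as positive controls, with DMSO as the negative control. Compounds were tested up to a top concentration of 128.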
For `N[C@@H]1[C@H]2CN(c3nc4c(cc3F)c(=O)c(C(=O)O)cn4-c3ccc(F)cc3F)C[C@@H]12` [TROVAFLOXACIN], the MIC90 was 1 µg/mL (≈ 2.4 µM). In the case of `Cc1ccc(C2C(C)C(=O)C(C)C(c3ccc(C)cc3)N2C(=O)Cn2cnc3ccccc32)cc1` (stereo unspecified), the MIC90 is reported as 64 µg/mL (≈ 137 µM). `CC(=O)NC[C@H]1CN(c2ccc(N3CCOCC3)c(F)c2)C(=O)O1` [LINEZOLID] was tested, and the MIC90 was 2 µg/mL (≈ 5.93 µM).

The molecules below were run on Staphylococcus epidermidis (assay: Antibacterial activity against Staphylococcus epidermidis by broth micro dilution method). Conditions: not given.
Type: functional
Procedure, shortened: as §2
`N[C@@H]1[C@H]2CN(c3nc4c(cc3F)c(=O)c(C(=O)O)cn4-c3ccc(F)cc3F)C[C@@H]12` [TROVAFLOXACIN] gave an MIC90 of under 0.0625 µg/mL. For `CC(=O)NC[C@H]1CN(c2ccc(N3CCOCC3)c(F)c2)C(=O)O1` [LINEZOLID], the MIC90 was 1 µg/mL (≈ 2.96 µM).

The molecules below were run on Staphylococcus epidermidis (assay: Antibacterial activity against methicillin-resistant Staphylococcus epidermidis by broth micro dilution method). Conditions: not given.
Type: functional
Procedure, shortened: as §2
`CC(=O)NC[C@H]1CN(c2ccc(N3CCOCC3)c(F)c2)C(=O)O1` [LINEZOLID] showed an MIC90 of 2 µg/mL (≈ 5.93 µM).

What follows are molecules tested on Enterococcus faecalis (assay: Antibacterial activity against Enterococcus faecalis by broth micro dilution method). Conditions: not given.
Type: functional
Procedure, shortened: as §1
Work on `N[C@@H]1[C@H]2CN(c3nc4c(cc3F)c(=O)c(C(=O)O)cn4-c3ccc(F)cc3F)C[C@@H]12` [TROVAFLOXACIN] yielded an MIC90 of 0.128 µg/mL (≈ 0.307 µM). In the case of `Cc1ccc(C2C(C)C(=O)C(C)C(c3ccc(C)cc3)N2C(=O)Cn2cnc3ccccc32)cc1` (stereo unspecified), the MIC90 is reported as 128 µg/mL (≈ 275 µM). Molecule `CC(=O)NC[C@H]1CN(c2ccc(N3CCOCC3)c(F)c2)C(=O)O1` [LINEZOLID] has an MIC90 of 2 µg/mL (≈ 5.93 µM).

Each molecule was assayed on Enterococcus faecalis (assay: Antibacterial activity against vancomycin-resistant Enterococcus faecalis by broth micro dilution method). Conditions: not given.
Type: functional
Procedure, shortened: as §2
For `N[C@@H]1[C@H]2CN(c3nc4c(cc3F)c(=O)c(C(=O)O)cn4-c3ccc(F)cc3F)C[C@@H]12` [TROVAFLOXACIN], the MIC90 was 8 µg/mL (≈ 19.2 µM). In the case of `Cc1ccc(C2C(C)C(=O)C(C)C(c3ccc(C)cc3)N2C(=O)Cn2cnc3ccccc32)cc1` (stereo unspecified), the MIC90 is reported as 128 µg/mL (≈ 275 µM). `CC(=O)NC[C@H]1CN(c2ccc(N3CCOCC3)c(F)c2)C(=O)O1` [LINEZOLID] gave an MIC90 of 2 µg/mL (≈ 5.93 µM).

The molecules below were run on Enterococcus faecalis (assay: Antibacterial activity against vancomycin and linezolid-resistant Enterococcus faecalis by broth micro dilution method). Conditions: not given.
Type: functional
Procedure, shortened: as §2
For `N[C@@H]1[C@H]2CN(c3nc4c(cc3F)c(=O)c(C(=O)O)cn4-c3ccc(F)cc3F)C[C@@H]12` [TROVAFLOXACIN], the MIC90 was 16 µg/mL (≈ 38.4 µM). `CC(=O)NC[C@H]1CN(c2ccc(N3CCOCC3)c(F)c2)C(=O)O1` [LINEZOLID] was tested, and the MIC90 was 64 µg/mL (≈ 190 µM).

These molecules were tested on Enterococcus faecium (assay: Antibacterial activity against Enterococcus faecium by broth micro dilution method). Conditions: not given.
Type: functional
Procedure, shortened: as §1
Work on `N[C@@H]1[C@H]2CN(c3nc4c(cc3F)c(=O)c(C(=O)O)cn4-c3ccc(F)cc3F)C[C@@H]12` [TROVAFLOXACIN] yielded an MIC90 of 64 µg/mL (≈ 154 µM). Molecule `CC(=O)NC[C@H]1CN(c2ccc(N3CCOCC3)c(F)c2)C(=O)O1` [LINEZOLID] has an MIC90 of 2 µg/mL (≈ 5.93 µM).

What follows are molecules tested on Enterococcus faecium (assay: Antibacterial activity against vancomycin-resistant Enterococcus faecium by broth micro dilution method). Conditions: Enterococcus faecium.
Type: functional
Procedure, shortened: as §2
`N[C@@H]1[C@H]2CN(c3nc4c(cc3F)c(=O)c(C(=O)O)cn4-c3ccc(F)cc3F)C[C@@H]12` [TROVAFLOXACIN] gave an MIC90 of 8 µg/mL (≈ 19.2 µM). Work on `Cc1ccc(C2C(C)C(=O)C(C)C(c3ccc(C)cc3)N2C(=O)Cn2cnc3ccccc32)cc1` (stereo unspecified) yielded an MIC90 of 32 µg/mL (≈ 68.7 µM). For `CC(=O)NC[C@H]1CN(c2ccc(N3CCOCC3)c(F)c2)C(=O)O1` [LINEZOLID], the MIC90 was 2 µg/mL (≈ 5.93 µM).

The molecules below were run on Staphylococcus epidermidis (assay: Antibacterial activity against Staphylococcus epidermidis at 128 ug/mL by broth micro dilution method). Conditions: not given.
Type: functional, organism-based
`Cc1ccc(C2C(C)C(=O)C(C)C(c3ccc(C)cc3)N2C(=O)Cn2cnc3ccccc32)cc1` (stereo unspecified) was tested, and the Activity was “inactive”.

What follows are molecules tested on Staphylococcus epidermidis (assay: Antibacterial activity against methicillin-resistant Staphylococcus epidermidis at 128 ug/mL by broth micro dilution method). Conditions: not given.
Type: functional, organism-based
Procedure, shortened: as §2
For `Cc1ccc(C2C(C)C(=O)C(C)C(c3ccc(C)cc3)N2C(=O)Cn2cnc3ccccc32)cc1` (stereo unspecified), the Activity was “inactive”.

These molecules were tested on Enterococcus faecalis (assay: Antibacterial activity against vancomycin and linezolid-resistant Enterococcus faecalis at 128 ug/mL by broth micro dilution method). Conditions: not given.
Type: functional, organism-based
Procedure, shortened: as §2
`Cc1ccc(C2C(C)C(=O)C(C)C(c3ccc(C)cc3)N2C(=O)Cn2cnc3ccccc32)cc1` (stereo unspecified) was tested, and the Activity was “inactive”.

These molecules were tested on Enterococcus faecium (assay: Antibacterial activity against Enterococcus faecium at 128 ug/mL by broth micro dilution method). Conditions: not given.
Type: functional, organism-based
In the case of `Cc1ccc(C2C(C)C(=O)C(C)C(c3ccc(C)cc3)N2C(=O)Cn2cnc3ccccc32)cc1` (stereo unspecified), the Activity is reported as “inactive”.

The molecules below were run on Escherichia coli (assay: Antibacterial activity against Escherichia coli LCB0010 at 128 ug/mL by broth micro dilution method). Conditions: not given.
Type: functional, organism-based
With `Cc1ccc(C2C(C)C(=O)C(C)C(c3ccc(C)cc3)N2C(=O)Cn2cnc3ccccc32)cc1` (stereo unspecified) the Activity was “inactive”. For `CC(=O)NC[C@H]1CN(c2ccc(N3CCOCC3)c(F)c2)C(=O)O1` [LINEZOLID], the Activity was “inactive”.

These molecules were tested on Escherichia coli (assay: Antibacterial activity against Escherichia coli LCB0011 by broth micro dilution method). Conditions: not given.
Type: functional
Procedure, shortened: as §1
In the case of `N[C@@H]1[C@H]2CN(c3nc4c(cc3F)c(=O)c(C(=O)O)cn4-c3ccc(F)cc3F)C[C@@H]12` [TROVAFLOXACIN], the MIC90 is reported as under 0.0625 µg/mL. With `Cc1ccc(C2C(C)C(=O)C(C)C(c3ccc(C)cc3)N2C(=O)Cn2cnc3ccccc32)cc1` (stereo unspecified) the MIC90 was 128 µg/mL (≈ 275 µM). `CC(=O)NC[C@H]1CN(c2ccc(N3CCOCC3)c(F)c2)C(=O)O1` [LINEZOLID] gave an MIC90 of 16 µg/mL (≈ 47.4 µM).

The molecules below were run on Escherichia coli (assay: Antibacterial activity against Escherichia coli LCB0012 by broth micro dilution method). Conditions: not given.
Type: functional
Procedure, shortened: as §1
For `N[C@@H]1[C@H]2CN(c3nc4c(cc3F)c(=O)c(C(=O)O)cn4-c3ccc(F)cc3F)C[C@@H]12` [TROVAFLOXACIN], the MIC90 was under 0.0625 µg/mL. Molecule `CC(=O)NC[C@H]1CN(c2ccc(N3CCOCC3)c(F)c2)C(=O)O1` [LINEZOLID] has an MIC90 of 64 µg/mL (≈ 190 µM).

What follows are molecules tested on Pseudomonas aeruginosa (assay: Antibacterial activity against Pseudomonas aeruginosa by broth micro dilution method). Conditions: not given.
Type: functional
Procedure, shortened: as §1
`N[C@@H]1[C@H]2CN(c3nc4c(cc3F)c(=O)c(C(=O)O)cn4-c3ccc(F)cc3F)C[C@@H]12` [TROVAFLOXACIN] was tested, and the MIC90 was 0.125 µg/mL (≈ 0.3 µM).

What follows are molecules tested on Klebsiella pneumoniae (assay: Antibacterial activity against Klebsiella pneumoniae by broth micro dilution method). Conditions: not given.
Type: functional
Procedure, shortened: as §1
`N[C@@H]1[C@H]2CN(c3nc4c(cc3F)c(=O)c(C(=O)O)cn4-c3ccc(F)cc3F)C[C@@H]12` [TROVAFLOXACIN] showed an MIC90 of 0.125 µg/mL (≈ 0.3 µM).

What follows are molecules tested on Haemophilus influenzae (assay: Antibacterial activity against Haemophilus influenzae by broth micro dilution method). Conditions: not given.
Type: functional
Procedure, shortened: as §1
`N[C@@H]1[C@H]2CN(c3nc4c(cc3F)c(=O)c(C(=O)O)cn4-c3ccc(F)cc3F)C[C@@H]12` [TROVAFLOXACIN] showed an MIC90 of under 0.0625 µg/mL. `CC(=O)NC[C@H]1CN(c2ccc(N3CCOCC3)c(F)c2)C(=O)O1` [LINEZOLID] gave an MIC90 of 16 µg/mL (≈ 47.4 µM).

The molecules below were run on Moraxella catarrhalis (assay: Antibacterial activity against Moraxella catarrhalis by broth micro dilution method). Conditions: not given.
Type: functional
Procedure, shortened: as §1
`N[C@@H]1[C@H]2CN(c3nc4c(cc3F)c(=O)c(C(=O)O)cn4-c3ccc(F)cc3F)C[C@@H]12` [TROVAFLOXACIN] gave an MIC90 of under 0.0625 µg/mL. Molecule `CC(=O)NC[C@H]1CN(c2ccc(N3CCOCC3)c(F)c2)C(=O)O1` [LINEZOLID] has an MIC90 of 8 µg/mL (≈ 23.7 µM).

What follows are molecules tested on Pseudomonas aeruginosa (assay: Antibacterial activity against Pseudomonas aeruginosa at 128 ug/mL by broth micro dilution method). Conditions: not given.
Type: functional, organism-based
In the case of `Cc1ccc(C2C(C)C(=O)C(C)C(c3ccc(C)cc3)N2C(=O)Cn2cnc3ccccc32)cc1` (stereo unspecified), the Activity is reported as “inactive”. With `CC(=O)NC[C@H]1CN(c2ccc(N3CCOCC3)c(F)c2)C(=O)O1` [LINEZOLID] the Activity was “inactive”.

The molecules below were run on Klebsiella pneumoniae (assay: Antibacterial activity against Klebsiella pneumoniae at 128 ug/mL by broth micro dilution method). Conditions: not given.
Type: functional, organism-based
`Cc1ccc(C2C(C)C(=O)C(C)C(c3ccc(C)cc3)N2C(=O)Cn2cnc3ccccc32)cc1` (stereo unspecified) was tested, and the Activity was “inactive”. With `CC(=O)NC[C@H]1CN(c2ccc(N3CCOCC3)c(F)c2)C(=O)O1` [LINEZOLID] the Activity was “inactive”.

The molecules below were run on Haemophilus influenzae (assay: Antibacterial activity against Haemophilus influenzae at 128 ug/mL by broth micro dilution method). Conditions: not given.
Type: functional, organism-based
With `Cc1ccc(C2C(C)C(=O)C(C)C(c3ccc(C)cc3)N2C(=O)Cn2cnc3ccccc32)cc1` (stereo unspecified) the Activity was “inactive”.

Each molecule was assayed on Moraxella catarrhalis (assay: Antibacterial activity against Moraxella catarrhalis at 128 ug/mL by broth micro dilution method). Conditions: not given.
Type: functional, organism-based
In the case of `Cc1ccc(C2C(C)C(=O)C(C)C(c3ccc(C)cc3)N2C(=O)Cn2cnc3ccccc32)cc1` (stereo unspecified), the Activity is reported as “inactive”.

What follows are molecules tested on Escherichia coli (assay: Antibacterial activity against Escherichia coli LCB0010 by broth micro dilution method). Conditions: not given.
Type: functional
Procedure, shortened: as §1
`N[C@@H]1[C@H]2CN(c3nc4c(cc3F)c(=O)c(C(=O)O)cn4-c3ccc(F)cc3F)C[C@@H]12` [TROVAFLOXACIN] gave an MIC90 of under 0.0625 µg/mL.
